# Measured values from ChEMBL document CHEMBL2407075, “Sulphonamido-quinoxalines: search for anticancer agent” (Eur J Med Chem, 2013).
# Key:
# [1] = Oral bioavailability in human; assay type: ADME, organism-based; settings: in silico prediction
# OVCAR-8 = assay: Growth inhibition of human OVCAR8 cells at 10 uM after 48 hrs by sulforhodamine B assay; assay type: functional; settings: OVCAR-8, 48 h, read-out: GI
# How it was run: (§1)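 Single-dose screen at 10 µM across the NCI 60 panel. Cells in RPMI 1640 with 5% FBS and 2 mM L-glutamine, plated at 5000–40,000/well and preincubated 24 h at 37 °C, 5% CO2. Drug in DMSO, 48 h exposure. Fixed with TCA, stained with SRB, A515 read. Percent growth is taken relative to untreated control, and inhibition is 100 minus growth.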
# SK-MEL-2 = assay: Growth inhibition of human SK-MEL-2 cells at 10 uM after 48 hrs by sulforhodamine B assay; assay type: functional; settings: SK-MEL-2, 48 h, read-out: GI; how it was run: as §1
# BT-549 = assay: Growth inhibition of human BT549 cells at 10 uM after 48 hrs by sulforhodamine B assay; assay type: functional; settings: BT-549, 48 h, read-out: GI
# How it was run: (§2)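 Single-dose NCI-60 prescreen at 10 µM for 48 h at 37 °C and 5% CO2, using cells grown in RPMI 1640 with 5% FBS and 2 mM glutamine. Protein was measured by SRB after TCA fixation: 10% final for adherent lines, 16% for suspension lines. Absorbance was read at 515 nm. Percent growth inhibition was obtained by subtracting percent growth from 100.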
# A498 = assay: Growth inhibition of human A498 cells at 10 uM after 48 hrs by sulforhodamine B assay; assay type: functional; settings: A498, 48 h, read-out: GI; how it was run: as §2
# [2] = Growth inhibition of human HCC2998 cells at 10 uM after 48 hrs by sulforhodamine B assay; assay type: functional; settings: HCC 2998, 48 h, read-out: GI
# How it was run: (§3)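 NCI-60 one-dose primary screen at a single 10 µM concentration. Cells in RPMI 1640 with 5% FBS, preincubated 24 h at 37 °C, 5% CO2. Drug exposure 48 h, then TCA fixation, SRB staining and absorbance at 515 nm. Percent growth calculated against time-zero and untreated control wells, then converted to percent growth inhibition.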
# MCF7 = assay: Growth inhibition of human MCF7 cells at 10 uM after 48 hrs by sulforhodamine B assay; assay type: functional; settings: MCF7, 48 h, read-out: GI; how it was run: as §1
# SNB-75 = assay: Growth inhibition of human SNB75 cells at 10 uM after 48 hrs by sulforhodamine B assay; assay type: functional; settings: SNB-75, 48 h, read-out: GI; how it was run: as §1
# [3] = Growth inhibition of human NCI-ADR-RES cells at 10 uM after 48 hrs by sulforhodamine B assay; assay type: functional; settings: read-out: GI; how it was run: as §1
# SK-MEL-28 = assay: Growth inhibition of human SK-MEL-28 cells at 10 uM after 48 hrs by sulforhodamine B assay; assay type: functional; settings: SK-MEL-28, 48 h, read-out: GI; how it was run: as §1
# UO-31 = assay: Growth inhibition of human UO31 cells at 10 uM after 48 hrs by sulforhodamine B assay; assay type: functional; settings: UO-31, 48 h, read-out: GI; how it was run: as §1
# HCT-15 = assay: Growth inhibition of human HCT15 cells at 10 uM after 48 hrs by sulforhodamine B assay; assay type: functional; settings: HCT-15, 48 h, read-out: GI; how it was run: as §3
# SK-MEL-5 = assay: Growth inhibition of human SK-MEL-5 cells at 10 uM after 48 hrs by sulforhodamine B assay; assay type: functional; settings: SK-MEL-5, 48 h, read-out: GI; how it was run: as §1
# OVCAR-4 = assay: Growth inhibition of human OVCAR4 cells at 10 uM after 48 hrs by sulforhodamine B assay; assay type: functional; settings: OVCAR-4, 48 h, read-out: GI; how it was run: as §1
# SF-539 = assay: Growth inhibition of human SF539 cells at 10 uM after 48 hrs by sulforhodamine B assay; assay type: functional; settings: SF-539, 48 h, read-out: GI; how it was run: as §1
# HCT-116 = assay: Growth inhibition of human HCT116 cells at 10 uM after 48 hrs by sulforhodamine B assay; assay type: functional; settings: HCT-116, 48 h, read-out: GI; how it was run: as §3
# Malme-3M = assay: Growth inhibition of human MALME-3M cells at 10 uM after 48 hrs by sulforhodamine B assay; assay type: functional; settings: read-out: GI; how it was run: as §1
# K562 = assay: Growth inhibition of human K562 cells at 10 uM after 48 hrs by sulforhodamine B assay; assay type: functional; settings: K562, 48 h, read-out: GI; how it was run: as §1
# RPMI-8226 = assay: Growth inhibition of human RPMI8226 cells at 10 uM after 48 hrs by sulforhodamine B assay; assay type: functional; settings: RPMI-8226, 48 h, read-out: GI; how it was run: as §1
# UACC-257 = assay: Growth inhibition of human UACC257 cells at 10 uM after 48 hrs by sulforhodamine B assay; assay type: functional; settings: UACC-257, 48 h, read-out: GI; how it was run: as §1
# U-251 = assay: Growth inhibition of human U251 cells at 10 uM after 48 hrs by sulforhodamine B assay; assay type: functional; settings: U-251, 48 h, read-out: GI; how it was run: as §1
# COLO 205 = assay: Growth inhibition of human COLO205 cells at 10 uM after 48 hrs by sulforhodamine B assay; assay type: functional; settings: COLO 205, 48 h, read-out: GI; how it was run: as §2
# MDA-MB-468 = assay: Growth inhibition of human MDA-MB-468 cells at 10 uM after 48 hrs by sulforhodamine B assay; assay type: functional; settings: MDA-MB-468, 48 h, read-out: GI; how it was run: as §1
# UACC-62 = assay: Growth inhibition of human UACC62 cells at 10 uM after 48 hrs by sulforhodamine B assay; assay type: functional; settings: UACC-62, 48 h, read-out: GI; how it was run: as §1
# NCI-H23 = assay: Growth inhibition of human NCI-H23 cells at 10 uM after 48 hrs by sulforhodamine B assay; assay type: functional; settings: NCI-H23, 48 h, read-out: GI; how it was run: as §1
# SW-620 = assay: Growth inhibition of human SW620 cells at 10 uM after 48 hrs by sulforhodamine B assay; assay type: functional; settings: SW-620, 48 h, read-out: GI; how it was run: as §1
# HT-29 = assay: Growth inhibition of human HT-29 cells at 10 uM after 48 hrs by sulforhodamine B assay; assay type: functional; settings: HT-29, 48 h, read-out: GI; how it was run: as §3
# NCI-H226 = assay: Growth inhibition of human NCI-H226 cells at 10 uM after 48 hrs by sulforhodamine B assay; assay type: functional; settings: NCI-H226, 48 h, read-out: GI; how it was run: as §1
# OVCAR-3 = assay: Growth inhibition of human OVCAR3 cells at 10 uM after 48 hrs by sulforhodamine B assay; assay type: functional; settings: OVCAR-3, 48 h, read-out: GI; how it was run: as §1
# NCI-H522 = assay: Growth inhibition of human NCI-H522 cells at 10 uM after 48 hrs by sulforhodamine B assay; assay type: functional; settings: NCI-H522, 48 h, read-out: GI; how it was run: as §1
# A549 = assay: Growth inhibition of human A549/ATCC cells at 10 uM after 48 hrs by sulforhodamine B assay; assay type: functional; settings: A549, 48 h, read-out: GI; how it was run: as §2
# ACHN = assay: Growth inhibition of human ACHN cells at 10 uM after 48 hrs by sulforhodamine B assay; assay type: functional; settings: read-out: GI; how it was run: as §2
# SF-268 = assay: Growth inhibition of human SF268 cells at 10 uM after 48 hrs by sulforhodamine B assay; assay type: functional; settings: SF-268, 48 h, read-out: GI; how it was run: as §1
# [4] = Growth inhibition of human Hs 578T cells at 10 uM after 48 hrs by sulforhodamine B assay; assay type: functional; settings: read-out: GI; how it was run: as §3
Structure (SMILES),bioavailability [1] [%],inhibition of growth at 10 µM (OVCAR-8) [%],inhibition of growth at 10 µM (SK-MEL-2) [%],inhibition of growth at 10 µM (BT-549) [%],inhibition of growth at 10 µM (A498) [%],inhibition of growth at 10 µM [2] [%],inhibition of growth at 10 µM (MCF7) [%],inhibition of growth at 10 µM (SNB-75) [%],inhibition of growth at 10 µM [3] [%],inhibition of growth at 10 µM (SK-MEL-28) [%],inhibition of growth at 10 µM (UO-31) [%],inhibition of growth at 10 µM (HCT-15) [%],inhibition of growth at 10 µM (SK-MEL-5) [%],inhibition of growth at 10 µM (OVCAR-4) [%],inhibition of growth at 10 µM (SF-539) [%],inhibition of growth at 10 µM (HCT-116) [%],inhibition of growth at 10 µM (Malme-3M) [%],inhibition of growth at 10 µM (K562) [%],inhibition of growth at 10 µM (RPMI-8226) [%],inhibition of growth at 10 µM (UACC-257) [%],further results
O=S(=O)(Nc1ccc(Cl)cc1)c1ccc2nc(-c3ccccc3)c(-c3ccccc3)nc2c1,100,34.8,23.9,77.8,44.3,37.9,47.7,45.1,55.2,14.6,29.2,44.7,74,30.3,25.9,59.6,6.64,55.6,86,17.9,inhibition of growth at 10 µM (U-251): 39.5%; inhibition of growth at 10 µM (COLO 205): 26.6%; inhibition of growth at 10 µM (MDA-MB-468): 76.8%; inhibition of growth at 10 µM (UACC-62): 30.6%; inhibition of growth at 10 µM (NCI-H23): 26.6%; inhibition of growth at 10 µM (SW-620): 30.3%; inhibition of growth at 10 µM (HT-29): 70.4%; inhibition of growth at 10 µM (NCI-H226): -2.45%; inhibition of growth at 10 µM (OVCAR-3): 28.8%; inhibition of growth at 10 µM (NCI-H522): 50.8%; inhibition of growth at 10 µM (A549): 41.9%; inhibition of growth at 10 µM (ACHN): 23.9%; inhibition of growth at 10 µM (SF-268): 14.1%; inhibition of growth at 10 µM [4]: 37.5%
O=C(NS(=O)(=O)c1ccc2nc(-c3ccccc3)c(-c3ccccc3)nc2c1)c1ccccc1,100,8.02,15.8,7.67,42.2,15.3,22.9,34.7,27.5,7.63,15.2,44.9,48.9,16.5,3.89,36.7,7.67,45.8,58.5,15.2,inhibition of growth at 10 µM (U-251): 21.6%; inhibition of growth at 10 µM (COLO 205): 19.5%; inhibition of growth at 10 µM (MDA-MB-468): 40.2%; inhibition of growth at 10 µM (UACC-62): 19.6%; inhibition of growth at 10 µM (NCI-H23): 19.6%; inhibition of growth at 10 µM (SW-620): 17.4%; inhibition of growth at 10 µM (HT-29): 48.4%; inhibition of growth at 10 µM (NCI-H226): 62%; inhibition of growth at 10 µM (OVCAR-3): 19.2%; inhibition of growth at 10 µM (NCI-H522): 23.5%; inhibition of growth at 10 µM (A549): 21.1%; inhibition of growth at 10 µM (ACHN): 11.8%; inhibition of growth at 10 µM (SF-268): 6.89%; inhibition of growth at 10 µM [4]: 17%
